Laboratory results published in ChEMBL document CHEMBL5653631, “A Potent and Selective ULK1 Inhibitor Suppresses Autophagy and Sensitizes Cancer Cells to Nutrient Stress” (iScience, 2018).
One block for each molecule: values may come before it.

Columns and labels:
[1] = molecular target: T1, MAP/microtubule affinity-regulating kinase 4 (Homo sapiens) (UniProt Q96L34); experiment: Inhibition of human recombinant MARK4 at 500 nM related to control ULK1
T1 sequence (whole entry): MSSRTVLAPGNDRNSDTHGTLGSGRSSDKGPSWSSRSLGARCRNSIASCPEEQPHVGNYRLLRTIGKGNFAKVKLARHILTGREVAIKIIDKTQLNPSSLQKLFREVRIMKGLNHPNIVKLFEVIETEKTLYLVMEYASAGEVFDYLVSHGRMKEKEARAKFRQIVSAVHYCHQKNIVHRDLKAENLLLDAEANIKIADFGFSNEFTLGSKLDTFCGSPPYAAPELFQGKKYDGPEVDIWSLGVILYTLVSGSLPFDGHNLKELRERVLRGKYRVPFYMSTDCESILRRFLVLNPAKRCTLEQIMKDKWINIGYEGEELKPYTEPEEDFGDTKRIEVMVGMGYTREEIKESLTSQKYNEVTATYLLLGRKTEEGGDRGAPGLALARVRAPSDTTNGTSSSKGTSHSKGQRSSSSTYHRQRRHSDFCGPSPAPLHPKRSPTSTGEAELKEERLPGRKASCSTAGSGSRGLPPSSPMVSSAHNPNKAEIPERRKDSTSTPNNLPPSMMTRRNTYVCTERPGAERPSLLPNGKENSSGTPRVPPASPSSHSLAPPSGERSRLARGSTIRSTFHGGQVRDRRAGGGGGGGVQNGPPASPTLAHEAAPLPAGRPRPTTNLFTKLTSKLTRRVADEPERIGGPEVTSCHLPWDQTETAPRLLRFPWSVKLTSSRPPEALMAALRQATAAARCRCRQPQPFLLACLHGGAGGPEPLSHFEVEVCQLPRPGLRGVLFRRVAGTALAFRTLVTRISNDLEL

[2] = molecular target: TRAF2 and NCK-interacting protein kinase (Homo sapiens) (UniProt Q9UKE5); experiment: Inhibition of human recombinant TNIK at 500 nM in presence of ATP by radiometric assay relative to control
[3] = molecular target: Cyclin-dependent kinase 6 (Homo sapiens) (UniProt Q00534); experiment: Inhibition of human recombinant CDK6 at 500 nM related to control ULK1
Chain of Cyclin-dependent kinase 6 (Homo sapiens) (Q00534 whole entry): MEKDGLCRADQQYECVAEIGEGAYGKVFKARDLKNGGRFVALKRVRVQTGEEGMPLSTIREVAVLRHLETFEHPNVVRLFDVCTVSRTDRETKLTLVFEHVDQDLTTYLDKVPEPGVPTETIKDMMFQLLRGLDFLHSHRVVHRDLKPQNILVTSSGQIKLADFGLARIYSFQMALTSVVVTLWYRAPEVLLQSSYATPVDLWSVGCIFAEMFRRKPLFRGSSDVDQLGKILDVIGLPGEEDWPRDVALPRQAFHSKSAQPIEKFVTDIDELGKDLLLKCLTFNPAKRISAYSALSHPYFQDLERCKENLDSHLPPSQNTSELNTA

[4] = molecular target: Calcium/calmodulin-dependent protein kinase type 1G (Homo sapiens) (UniProt Q96NX5); experiment: Inhibition of human recombinant CaMK1g at 500 nM related to control ULK1
Chain of Calcium/calmodulin-dependent protein kinase type 1G (Homo sapiens) (Q96NX5 whole entry): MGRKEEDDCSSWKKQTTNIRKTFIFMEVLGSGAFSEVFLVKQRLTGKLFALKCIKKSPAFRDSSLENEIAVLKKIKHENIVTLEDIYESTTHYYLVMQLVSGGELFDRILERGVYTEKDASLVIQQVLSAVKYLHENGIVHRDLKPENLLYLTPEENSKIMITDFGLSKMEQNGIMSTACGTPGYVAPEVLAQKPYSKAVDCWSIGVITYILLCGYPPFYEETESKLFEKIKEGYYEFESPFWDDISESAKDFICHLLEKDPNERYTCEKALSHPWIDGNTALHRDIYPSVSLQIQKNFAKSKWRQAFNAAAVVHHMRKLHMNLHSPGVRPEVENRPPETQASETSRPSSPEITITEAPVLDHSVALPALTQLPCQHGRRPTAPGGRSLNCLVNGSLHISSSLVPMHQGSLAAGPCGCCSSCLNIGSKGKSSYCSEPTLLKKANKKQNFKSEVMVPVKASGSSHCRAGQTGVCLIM

[5] = molecular target: T2, Dual specificity tyrosine-phosphorylation-regulated kinase 2 (Homo sapiens) (UniProt Q92630); experiment: Inhibition of human recombinant DYRK2 at 500 nM related to control ULK1
T2 sequence (whole entry): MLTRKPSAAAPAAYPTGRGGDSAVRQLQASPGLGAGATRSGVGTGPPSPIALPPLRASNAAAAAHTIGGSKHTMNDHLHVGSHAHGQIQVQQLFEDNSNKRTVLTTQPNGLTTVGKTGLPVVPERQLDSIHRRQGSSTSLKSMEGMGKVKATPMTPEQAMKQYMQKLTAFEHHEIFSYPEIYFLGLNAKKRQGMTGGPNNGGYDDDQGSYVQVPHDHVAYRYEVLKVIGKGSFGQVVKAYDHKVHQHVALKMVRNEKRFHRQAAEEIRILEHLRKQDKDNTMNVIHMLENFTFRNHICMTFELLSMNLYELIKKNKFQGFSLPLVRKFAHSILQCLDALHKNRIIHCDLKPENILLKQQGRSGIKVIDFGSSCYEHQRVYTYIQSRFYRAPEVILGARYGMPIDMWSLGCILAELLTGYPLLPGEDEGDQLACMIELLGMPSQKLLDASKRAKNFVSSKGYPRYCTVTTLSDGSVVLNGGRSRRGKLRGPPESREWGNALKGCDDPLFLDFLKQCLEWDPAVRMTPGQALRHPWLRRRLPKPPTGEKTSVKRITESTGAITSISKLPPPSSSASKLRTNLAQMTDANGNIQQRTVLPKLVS

[6] = molecular target: Calcium/calmodulin-dependent protein kinase type 1B (Homo sapiens) (UniProt Q6P2M8); experiment: Inhibition of human recombinant CaMK1b at 500 nM related to control ULK1
Chain of Calcium/calmodulin-dependent protein kinase type 1B (Homo sapiens) (Q6P2M8 whole entry): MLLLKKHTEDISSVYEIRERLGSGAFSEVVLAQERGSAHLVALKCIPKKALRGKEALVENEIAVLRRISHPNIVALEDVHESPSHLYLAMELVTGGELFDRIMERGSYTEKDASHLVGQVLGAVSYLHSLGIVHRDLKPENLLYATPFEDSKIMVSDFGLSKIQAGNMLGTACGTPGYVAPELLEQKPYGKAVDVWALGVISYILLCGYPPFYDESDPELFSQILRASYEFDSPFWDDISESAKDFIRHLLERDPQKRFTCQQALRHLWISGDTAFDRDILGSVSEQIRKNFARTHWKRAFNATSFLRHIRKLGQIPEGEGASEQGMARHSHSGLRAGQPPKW

[7] = molecular target: Serine-protein kinase ATM (Homo sapiens) (UniProt Q13315); experiment: Inhibition of human recombinant ATM at 500 nM related to control ULK1
Summary of the method: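 Panel of 327 recombinant human kinases, each assayed in vitro by radiometric activity assay in duplicate at a single inhibitor concentration per compound, chosen with reference to its ULK1 inhibition. Activity remaining was expressed as percent of vehicle control, and percent inhibition was calculated as 100 minus percent activity remaining.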

[8] = molecular target: Tyrosine-protein kinase FRK (Homo sapiens) (UniProt P42685); experiment: Inhibition of human recombinant FRK at 40 nM related to control ULK1
[9] = molecular target: Cyclin-dependent kinase 9 (Homo sapiens) (UniProt P50750); experiment: Inhibition of human recombinant CDK9 at 40 nM related to control ULK1
Chain of Cyclin-dependent kinase 9 (Homo sapiens) (P50750 whole entry): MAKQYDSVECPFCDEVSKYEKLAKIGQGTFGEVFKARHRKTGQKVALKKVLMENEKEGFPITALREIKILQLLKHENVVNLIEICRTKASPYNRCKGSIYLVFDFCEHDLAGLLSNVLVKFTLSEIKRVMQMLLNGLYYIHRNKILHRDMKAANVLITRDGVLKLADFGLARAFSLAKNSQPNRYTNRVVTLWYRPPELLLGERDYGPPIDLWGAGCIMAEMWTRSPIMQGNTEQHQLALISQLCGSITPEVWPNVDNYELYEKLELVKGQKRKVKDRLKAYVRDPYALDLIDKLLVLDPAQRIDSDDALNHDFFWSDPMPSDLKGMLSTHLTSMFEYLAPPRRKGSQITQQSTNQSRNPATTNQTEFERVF

[10] = molecular target: Rho-associated protein kinase 1 (Homo sapiens) (UniProt Q13464); experiment: Inhibition of human recombinant ROCK1 at 15 nM related to control ULK1
Chain of Rho-associated protein kinase 1 (Homo sapiens) (Q13464 2-1354 limits assumed): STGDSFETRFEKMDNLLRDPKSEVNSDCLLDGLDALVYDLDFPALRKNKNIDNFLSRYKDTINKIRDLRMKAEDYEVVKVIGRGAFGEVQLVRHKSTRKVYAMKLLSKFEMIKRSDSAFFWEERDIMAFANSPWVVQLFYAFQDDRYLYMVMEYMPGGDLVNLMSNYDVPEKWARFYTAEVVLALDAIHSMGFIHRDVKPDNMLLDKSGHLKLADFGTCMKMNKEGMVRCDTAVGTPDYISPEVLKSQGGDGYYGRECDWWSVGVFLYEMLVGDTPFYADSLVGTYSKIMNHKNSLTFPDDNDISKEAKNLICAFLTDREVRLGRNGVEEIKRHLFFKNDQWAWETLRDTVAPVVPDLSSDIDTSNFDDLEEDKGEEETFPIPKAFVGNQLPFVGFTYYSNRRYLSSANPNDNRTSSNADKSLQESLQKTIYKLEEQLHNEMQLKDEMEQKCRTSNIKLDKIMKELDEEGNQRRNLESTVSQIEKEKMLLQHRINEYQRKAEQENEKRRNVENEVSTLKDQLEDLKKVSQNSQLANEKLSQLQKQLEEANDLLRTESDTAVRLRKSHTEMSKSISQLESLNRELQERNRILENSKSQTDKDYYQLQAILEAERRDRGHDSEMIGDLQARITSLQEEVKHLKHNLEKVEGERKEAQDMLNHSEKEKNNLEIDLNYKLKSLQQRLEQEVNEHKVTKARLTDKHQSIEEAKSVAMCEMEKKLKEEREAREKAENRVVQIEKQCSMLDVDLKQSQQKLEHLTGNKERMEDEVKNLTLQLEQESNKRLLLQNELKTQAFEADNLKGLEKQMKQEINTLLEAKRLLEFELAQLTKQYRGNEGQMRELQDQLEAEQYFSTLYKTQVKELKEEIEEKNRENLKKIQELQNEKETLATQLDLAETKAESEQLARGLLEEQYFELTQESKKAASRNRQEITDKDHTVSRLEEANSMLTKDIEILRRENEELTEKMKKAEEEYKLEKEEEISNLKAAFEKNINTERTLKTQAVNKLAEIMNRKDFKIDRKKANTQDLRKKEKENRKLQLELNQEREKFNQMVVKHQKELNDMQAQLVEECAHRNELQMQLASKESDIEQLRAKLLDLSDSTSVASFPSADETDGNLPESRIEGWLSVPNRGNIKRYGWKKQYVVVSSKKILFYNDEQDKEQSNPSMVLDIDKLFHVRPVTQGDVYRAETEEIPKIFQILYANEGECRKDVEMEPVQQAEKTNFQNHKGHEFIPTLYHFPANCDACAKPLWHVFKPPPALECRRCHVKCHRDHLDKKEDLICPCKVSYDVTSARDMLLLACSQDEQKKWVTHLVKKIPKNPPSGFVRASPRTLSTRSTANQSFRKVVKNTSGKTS

[11] = molecular target: Tyrosine-protein kinase JAK2 (Homo sapiens) (UniProt O60674); experiment: Inhibition of human recombinant JAK2 at 15 nM in presence of ATP by radiometric assay relative to control
Chain of Tyrosine-protein kinase JAK2 (Homo sapiens) (O60674 whole entry): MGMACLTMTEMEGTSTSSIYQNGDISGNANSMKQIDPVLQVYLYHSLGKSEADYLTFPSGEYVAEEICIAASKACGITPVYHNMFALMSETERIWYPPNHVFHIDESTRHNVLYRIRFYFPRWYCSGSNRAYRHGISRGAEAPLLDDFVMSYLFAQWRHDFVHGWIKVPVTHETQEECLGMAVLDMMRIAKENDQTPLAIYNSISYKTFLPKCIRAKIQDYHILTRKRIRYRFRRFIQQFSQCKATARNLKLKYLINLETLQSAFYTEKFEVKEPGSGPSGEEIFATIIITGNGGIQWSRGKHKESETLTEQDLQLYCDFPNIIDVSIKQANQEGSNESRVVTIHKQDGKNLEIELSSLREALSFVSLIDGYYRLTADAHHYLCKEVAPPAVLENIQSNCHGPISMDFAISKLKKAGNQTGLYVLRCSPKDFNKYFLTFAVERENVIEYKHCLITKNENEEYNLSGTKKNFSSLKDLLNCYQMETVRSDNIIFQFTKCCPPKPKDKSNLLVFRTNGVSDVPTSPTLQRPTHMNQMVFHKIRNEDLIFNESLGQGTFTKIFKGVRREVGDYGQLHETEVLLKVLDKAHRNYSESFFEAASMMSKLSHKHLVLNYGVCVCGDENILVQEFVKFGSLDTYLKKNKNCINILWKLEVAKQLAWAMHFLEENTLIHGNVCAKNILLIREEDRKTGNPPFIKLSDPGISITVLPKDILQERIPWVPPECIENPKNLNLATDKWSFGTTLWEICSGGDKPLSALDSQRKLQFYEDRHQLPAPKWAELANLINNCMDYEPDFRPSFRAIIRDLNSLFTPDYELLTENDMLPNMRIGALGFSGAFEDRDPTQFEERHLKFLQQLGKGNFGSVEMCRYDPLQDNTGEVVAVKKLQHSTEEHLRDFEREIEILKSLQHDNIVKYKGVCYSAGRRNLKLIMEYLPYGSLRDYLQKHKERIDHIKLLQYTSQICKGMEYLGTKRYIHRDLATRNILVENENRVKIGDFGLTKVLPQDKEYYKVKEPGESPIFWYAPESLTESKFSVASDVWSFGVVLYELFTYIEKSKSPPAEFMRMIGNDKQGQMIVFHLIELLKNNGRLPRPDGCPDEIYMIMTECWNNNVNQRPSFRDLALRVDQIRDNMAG

[12] = molecular target: Serine/threonine-protein kinase B-raf (Homo sapiens) (UniProt P15056); experiment: Inhibition of human recombinant BRAF at 15 nM in presence of ATP by radiometric assay relative to control
Chain of Serine/threonine-protein kinase B-raf (Homo sapiens) (P15056 whole entry): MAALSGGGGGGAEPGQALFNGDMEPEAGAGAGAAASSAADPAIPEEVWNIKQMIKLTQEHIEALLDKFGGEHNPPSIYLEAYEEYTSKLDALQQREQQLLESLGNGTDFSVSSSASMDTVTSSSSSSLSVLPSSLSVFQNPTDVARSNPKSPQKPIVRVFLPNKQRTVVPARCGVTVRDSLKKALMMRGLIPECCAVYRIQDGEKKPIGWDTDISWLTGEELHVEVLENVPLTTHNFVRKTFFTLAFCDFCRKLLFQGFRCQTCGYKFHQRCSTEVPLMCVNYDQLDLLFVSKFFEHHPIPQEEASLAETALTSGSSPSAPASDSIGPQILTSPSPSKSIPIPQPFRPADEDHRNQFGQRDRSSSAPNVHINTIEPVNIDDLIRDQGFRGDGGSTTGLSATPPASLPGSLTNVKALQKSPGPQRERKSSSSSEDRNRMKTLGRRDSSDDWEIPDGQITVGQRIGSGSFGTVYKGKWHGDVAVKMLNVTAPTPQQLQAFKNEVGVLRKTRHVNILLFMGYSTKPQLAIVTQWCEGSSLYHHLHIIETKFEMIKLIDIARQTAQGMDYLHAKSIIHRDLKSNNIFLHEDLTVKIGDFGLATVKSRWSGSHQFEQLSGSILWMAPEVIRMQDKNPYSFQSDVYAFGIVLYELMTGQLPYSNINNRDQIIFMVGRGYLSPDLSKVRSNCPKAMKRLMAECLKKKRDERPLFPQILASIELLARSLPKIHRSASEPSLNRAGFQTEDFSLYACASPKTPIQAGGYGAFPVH
Summary of the method: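 Part of a radiometric in vitro activity panel of 327 recombinant human kinases. Each kinase was tested in duplicate at one inhibitor concentration. Activity remaining was expressed as a percentage of the vehicle control, and percent inhibition was taken as 100 minus that value.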

[13] = molecular target: T3, MAP kinase-activated protein kinase 5 (Homo sapiens) (UniProt Q8IW41); experiment: Inhibition of human recombinant MAPKAPK5 at 15 nM in presence of ATP by radiometric assay relative to control
T3 sequence (whole entry): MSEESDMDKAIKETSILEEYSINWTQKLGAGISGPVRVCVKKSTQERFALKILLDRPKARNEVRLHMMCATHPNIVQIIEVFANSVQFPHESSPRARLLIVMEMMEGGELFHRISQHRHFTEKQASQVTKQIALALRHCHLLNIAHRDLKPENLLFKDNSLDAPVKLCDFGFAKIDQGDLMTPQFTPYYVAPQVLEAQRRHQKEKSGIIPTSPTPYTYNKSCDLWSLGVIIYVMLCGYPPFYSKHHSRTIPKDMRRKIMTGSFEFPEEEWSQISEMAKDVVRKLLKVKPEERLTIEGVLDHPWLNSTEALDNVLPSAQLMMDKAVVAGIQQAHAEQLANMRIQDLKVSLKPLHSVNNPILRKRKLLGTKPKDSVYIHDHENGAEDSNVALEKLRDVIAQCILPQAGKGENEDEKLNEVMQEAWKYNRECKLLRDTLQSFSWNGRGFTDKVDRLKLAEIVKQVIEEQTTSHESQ

[14] = molecular target: Cyclin-dependent kinase 2 (Homo sapiens) (UniProt P24941); experiment: Inhibition of human recombinant CDK2 at 15 nM in presence of ATP by radiometric assay relative to control

fold change (FC) [1]: 0.78
inhibition [2]: 4%
fold change (FC) [3]: 0
fold change (FC) [4]: 0.08
fold change (FC) [5]: 0
fold change (FC) [6]: 0
fold change (FC) [7]: 0.03
SMILES: CNC(=O)c1ccccc1Oc1nc(Nc2cc(OC)c(OC)c(OC)c2)ncc1Br

fold change (FC) [8]: 0
fold change (FC) [9]: 0
SMILES: O=C(N[C@@H](C1CC1)C(F)(F)F)c1cc(-c2cnn3cc(-c4ccc(F)cc4)cnc23)cs1

fold change (FC) [10]: 0.09
inhibition [11]: 6%
inhibition [12]: 11%
inhibition [13]: 0%
inhibition [14]: 1%
SMILES: CC(C)[C@H](NC(=O)c1cc(-c2cnn3cc(-c4ccc(OCCN5CCCCC5)cc4)cnc23)cs1)C(F)(F)F
